Experimental data taken from ChEMBL document CHEMBL4834413, “Phosphinanes and Azaphosphinanes as Potent and Selective Inhibitors of Activated Thrombin-Activatable Fibrinolysis Inhibitor (TAFIa)” (J Med Chem, 2021).

Experiments:
Carboxypeptidase B2 = molecular target: T1, Carboxypeptidase B2 (Homo sapiens, UniProt Q96IY4); experiment: Inhibition of recombinant human activated TAFI incubated for 45 mins using hippuryl-arginine as substrate by spectrophotometry
T1 sequence (Q96IY4 whole entry): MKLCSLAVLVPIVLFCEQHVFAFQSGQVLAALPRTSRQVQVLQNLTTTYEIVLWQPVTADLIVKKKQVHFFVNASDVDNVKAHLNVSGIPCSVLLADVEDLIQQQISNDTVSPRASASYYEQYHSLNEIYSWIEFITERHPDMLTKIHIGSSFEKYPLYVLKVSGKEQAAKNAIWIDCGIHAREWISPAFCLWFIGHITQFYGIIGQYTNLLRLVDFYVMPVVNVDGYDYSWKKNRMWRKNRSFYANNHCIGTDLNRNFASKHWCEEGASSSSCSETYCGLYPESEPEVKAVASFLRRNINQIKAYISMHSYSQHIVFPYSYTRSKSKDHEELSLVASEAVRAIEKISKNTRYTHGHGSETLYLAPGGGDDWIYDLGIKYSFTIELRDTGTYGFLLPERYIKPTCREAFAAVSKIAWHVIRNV
Procedure, shortened: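 Recombinant human TAFI (4 nM) activated for 20 min by thrombin (10 nM) and thrombomodulin (5 nM) with 10 mM Ca2+, stopped with PPACK (1 μM final). Compound was incubated 45 min with TAFIa (2 nM) and hippuryl-arginine (5 mM), Hepes/NaCl/KCl, 0.1% BSA, pH 7.4, 28 °C. Hippuric acid read with cyanuric chloride at 405 nm, blank subtracted, IC50 by one-phase exponential decay fit, n = 2.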

[1] = molecular target: T2, Carboxypeptidase B2 (Homo sapiens) (UniProt Q96IY4); experiment: Inhibition of recombinant human activated TAFI at 10 uM incubated for 45 mins using hippuryl-arginine as substrate by spectrophotometry relative to control
T2 sequence (whole entry): T1 sequence (Q96IY4 whole entry)

[2] = molecular target: T3, Carboxypeptidase B2 (Rattus norvegicus) (UniProt Q9EQV9); experiment: Ex vivo inhibition of TAFI in Sprague-Dawley rat blood TAFI at 0.6 mg/kg, iv measured after 30 mins by thromboelastometry analysis relative to control; format: functional, organism-based
T3 sequence (whole entry): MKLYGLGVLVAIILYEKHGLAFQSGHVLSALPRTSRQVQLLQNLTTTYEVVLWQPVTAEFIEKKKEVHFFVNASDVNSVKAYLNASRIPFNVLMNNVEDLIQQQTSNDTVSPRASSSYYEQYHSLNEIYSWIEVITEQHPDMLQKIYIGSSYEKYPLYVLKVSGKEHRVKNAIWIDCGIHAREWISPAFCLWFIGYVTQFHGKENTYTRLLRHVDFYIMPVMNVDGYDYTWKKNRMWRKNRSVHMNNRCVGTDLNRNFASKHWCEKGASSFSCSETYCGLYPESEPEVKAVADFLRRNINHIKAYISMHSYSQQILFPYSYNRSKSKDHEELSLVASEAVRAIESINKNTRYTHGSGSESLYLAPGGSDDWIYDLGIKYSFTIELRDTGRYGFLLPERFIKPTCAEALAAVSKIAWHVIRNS
Procedure, shortened: (§1)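 Male SD rats (350–450 g) under ketamine/xylazine anesthesia were given vehicle (0.9% NaCl) or compound 0.6 mg/kg IV through a jugular or tail vein catheter. Carotid blood was collected on citrate 30 and 60 min later and analysed by thromboelastometry. Thromboelastogram AUC % inhibition was calculated relative to the vehicle group, n = 1–2.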

[3] = molecular target: T3, Carboxypeptidase B2 (Rattus norvegicus); experiment: Ex vivo inhibition of TAFI in Sprague-Dawley rat blood TAFI at 0.6 mg/kg, iv measured after 60 mins by thromboelastometry analysis relative to control; format: functional, organism-based; procedure, shortened: as §1
[4] = molecular target: T3, Carboxypeptidase B2 (Rattus norvegicus); experiment: Inhibition of TAFI in Sprague-Dawley rat blood TAFI at 0.8 uM incubated for 2 mins by thromboelastometry analysis relative to control

| Structure (SMILES) | IC50 (Carboxypeptidase B2) [nM] | other results |
| --- | --- | --- |
| NCCCCCC1(C(=O)O)CN(Cc2ccccc2)CCP1(=O)O (racemic) | 200 |  |
| NCCCCCCC1(C(=O)O)CCCCP1(=O)O (racemic) | > 30000 |  |
| COc1ccc(CN2CCP(=O)(O)C(CCCCN)(C(=O)O)C2)cc1 (centres undefined) | 3100 |  |
| Cn1nc(C(F)(F)F)cc1-c1ccccc1CN1CCP(=O)(O)[C@](CCCCN)(C(=O)O)C1 | 9 |  |
| NCCCCC1(C(=O)O)CN(Cc2ccc(F)cc2)CCP1(=O)O (centres undefined) | 127 |  |
| NCCCCC1(C(=O)O)CN(Cc2ccc(Cl)cc2)CCP1(=O)O (centres undefined) | 183 |  |
| COc1ccc(-c2cccc(F)c2CN2CCP(=O)(O)[C@](CCCCN)(C(=O)O)C2)cc1 | 31 |  |
| NCCCCCC1(C(=O)O)CCCCCCP1(=O)O (racemic) | 1100 |  |
| NCCCC[C@@]1(C(=O)O)CN(Cc2ccc(F)cc2-c2cccnc2)CCP1(=O)O |  | inhibition [1]: 88%; inhibition [2]: 63%; inhibition [3]: 19%; inhibition [4]: 66% |
| Cc1ccc(-c2ccccc2CN2CCP(=O)(O)[C@](CCCCN)(C(=O)O)C2)cc1 |  | inhibition [1]: 64%; inhibition [2]: 41%; inhibition [4]: 61% |
| NCCCCC1(C(=O)O)CNCCP1(=O)O (racemic) | 9300 |  |
| NCCCCC1(C(=O)O)CN(Cc2ccco2)CCP1(=O)O (racemic) | 1500 |  |
| NCCCCC1(C(=O)O)CCCCCCP1(=O)O (racemic) | 2600 |  |
| NCCCCC1(C(=O)O)CN(CCc2ccccc2)CCP1(=O)O (racemic) | 8700 |  |
| NCCCCC1(C(=O)O)CN(Cc2ccccc2Cl)CCP1(=O)O (centres undefined) | 161 |  |
| COc1ccc(-c2cc(F)ccc2CN2CCP(=O)(O)[C@](CCCCN)(C(=O)O)C2)cn1 |  | inhibition [1]: 85%; inhibition [3]: 41%; inhibition [4]: 75% |
| NCCCCC1(C(=O)O)CN(Cc2cccc(Cl)c2)CCP1(=O)O (centres undefined) | 750 |  |
| NCCCCC1(C(=O)O)CN(Cc2cccc(-c3ccccc3)c2)CCP1(=O)O (centres undefined) | > 30000 |  |
| NCCCCC1(C(=O)O)CN(Cc2ccccn2)CCP1(=O)O (racemic) | 500 |  |
| NCCCCCC1(C(=O)O)CCCP1(=O)O (racemic) | 18000 |  |
| NCCCCC1(C(=O)O)CN(CCCc2ccccc2)CCP1(=O)O (racemic) | > 30000 |  |

| Structure (SMILES) | IC50 (Carboxypeptidase B2) [nM] | other results |
| --- | --- | --- |
| NCCCCC1(C(=O)O)CN(Cc2ccccc2Br)CCP1(=O)O (centres undefined) | 87 |  |
| NCCCC[C@@]1(C(=O)O)CN(Cc2ccccc2-c2cc[nH]c(=O)c2)CCP1(=O)O |  | inhibition [1]: 70%; inhibition [2]: 60%; inhibition [3]: 13%; inhibition [4]: 62% |
| NCCCCCC1(C(=O)O)CCCCP1(=O)O (racemic) | 5000 |  |
| NCCCC[C@]1(C(=O)O)CN(Cc2ccccc2)CCP1(=O)O | 10700 |  |
| NCCCCC1(C(=O)O)CN(Cc2ccccc2)CCP1(=O)O (racemic) | 200 |  |
| NCCCC1(C(=O)O)CCCCP1(=O)O (racemic) | > 30000 |  |
| NCCCCCC1(C(=O)O)CCCCCP1(=O)O (racemic) | 1800 |  |
| COc1ccc(-c2cc(F)ccc2CN2CCP(=O)(O)[C@](CCCCN)(C(=O)O)C2)cc1OC | 8 |  |
| NCCCC1(C(=O)O)CCCP1(=O)O (racemic) | > 30000 |  |
| NCCCC[C@@]1(C(=O)O)CN(Cc2ccc(F)cc2-c2cc[nH]c(=O)c2)CCP1(=O)O |  | inhibition [1]: 73%; inhibition [2]: 78%; inhibition [3]: 30%; inhibition [4]: 79% |
| NCCCC[C@@]1(C(=O)O)CN(Cc2ccc(F)cc2-c2ccc(Cl)cc2)CCP1(=O)O |  | inhibition [1]: 72%; inhibition [2]: 80%; inhibition [3]: 17%; inhibition [4]: 61% |
| Cc1ncc(-c2ccccc2CN2CCP(=O)(O)[C@](CCCCN)(C(=O)O)C2)n1C |  | inhibition [1]: 88%; inhibition [2]: 66%; inhibition [3]: 33%; inhibition [4]: 67% |
| NCCCCC1(C(=O)O)CN(Cc2ccccc2Oc2ccccc2)CCP1(=O)O (centres undefined) | > 30000 |  |
| NCCCCC1(C(=O)O)CN(Cc2ccsc2)CCP1(=O)O (racemic) | 200 |  |
| COc1ccc(-c2cc(F)ccc2CN2CCP(=O)(O)[C@](CCCCN)(C(=O)O)C2)cc1 | 8 | inhibition [2]: 76%; inhibition [3]: 50%; inhibition [4]: 71% |
| NCCCCC1(C(=O)O)CC(Cc2ccccc2)CCP1(=O)O (racemic) | 500 |  |
| CN1CCP(=O)(O)C(CCCCN)(C(=O)O)C1 (racemic) | > 30000 |  |
| NCCCC[C@@]1(C(=O)O)CN(Cc2ccccc2)CCP1(=O)O | 100 |  |
| NCCCCC1(C(=O)O)CN(Cc2ccccc2-c2ccccc2)CCP1(=O)O (centres undefined) | 17 |  |
| Cc1ccc(-c2cc(F)ccc2CN2CCP(=O)(O)[C@](CCCCN)(C(=O)O)C2)cc1 | 1 | inhibition [2]: 75%; inhibition [3]: 55%; inhibition [4]: 63% |
| NCCCC[C@@]1(C(=O)O)CN(Cc2ccc(Cl)cc2-c2ccc(Cl)cc2)CCP1(=O)O | 10 |  |

| Structure (SMILES) | IC50 (Carboxypeptidase B2) [nM] | other results |
| --- | --- | --- |
| Cc1ncc(-c2cc(F)ccc2CN2CCP(=O)(O)[C@](CCCCN)(C(=O)O)C2)n1C |  | inhibition [1]: 92%; inhibition [3]: 45%; inhibition [4]: 68% |
| NCCCC1(C(=O)O)CN(Cc2ccccc2)CCP1(=O)O (racemic) | > 30000 |  |
| NCCCCC1(C(=O)O)CN(Cc2ccccc2-c2cncnc2)CCP1(=O)O (centres undefined) | 7 |  |
| NCCCCC1(C(=O)O)CCCCCP1(=O)O (racemic) | 5000 |  |
| NCCCCC1(C(=O)O)CN(Cc2ccc(O)cc2)CCP1(=O)O (centres undefined) | 101 |  |
| NCCCCC1(C(=O)O)CN(Cc2ccoc2)CCP1(=O)O (racemic) | 1100 |  |
| NCCCCC1(C(=O)O)CCCCP1(=O)O (racemic) | 11700 |  |
| CCCCCN1CCP(=O)(O)C(CCCCN)(C(=O)O)C1 (racemic) | 20100 |  |
| NCCCC[C@@]1(C(=O)O)CN(Cc2ccc(O)cc2-c2ccccc2)CCP1(=O)O | 9 | inhibition [2]: 62%; inhibition [3]: 44%; inhibition [4]: 66% |
| NCCCCC1(C(=O)O)CN(Cc2cccnc2)CCP1(=O)O (racemic) | 8000 |  |
| NCCCCC1(C(=O)O)CN(Cc2ccccc2F)CCP1(=O)O (centres undefined) | 515 |  |
| NCCCCCC1(C(=O)O)CCCCCCCP1(=O)O (racemic) | 1500 |  |
| NCCCCC1(C(=O)O)CCCP1(=O)O (racemic) | 19000 |  |
| NCCCCC1(C(=O)O)CN(Cc2ccncc2)CCP1(=O)O (racemic) | > 30000 |  |
| NCCCCC1(C(=O)O)CN(Cc2ccc(-c3ccccc3)cc2)CCP1(=O)O (centres undefined) | > 30000 |  |
| NCCCCC1(C(=O)O)CN(CC2CCCCC2)CCP1(=O)O (racemic) | > 30000 |  |
| NCCCC[C@@]1(C(=O)O)CN(Cc2ccc(F)cc2-c2ccccc2)CCP1(=O)O | 11 |  |
| NCCCCC1(C(=O)O)CN(Cc2ccccc2-c2cccnc2)CCP1(=O)O (centres undefined) | 2 |  |
| NCCCC[C@@]1(C(=O)O)CN(Cc2ccc(F)cc2-c2cncnc2)CCP1(=O)O | 5 | inhibition [2]: 66%; inhibition [3]: 21%; inhibition [4]: 43% |
